35 compounds from ChEMBL document CHEMBL1122112, “Imidodisulfamides. 1. A novel class of antagonists of slow-reacting substance of anaphylaxis” (1982) can be followed below.

The first assay is filed under the species Cavia porcellus. Nature of the assay: Percent inhibition of slow reacting substance of anaphylaxis (SRS-A) induced contractions of isolated guinea pig ileum at 20 uM concentration. Format: functional. A digest of the protocol:
(§1)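 Ileum segments proximal to Peyer's patch from male albino Hartley guinea pigs (400-600 g), in modified Tyrode's at 37.5 °C gassed with 95% O2-5% CO2. Isometric contractions recorded. Partially purified guinea pig SRS-A applied at a level giving 60-80% of maximal contraction until responses are reproducible, then reapplied after incubation with compound. Controls receive vehicle. Inhibition is the mean % change in treated tissue minus the mean % change in controls. FPL-55712 serves as reference.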
For the compound `O=S(=O)(NCCCc1ccccc1)NS(=O)(=O)NCCCc1ccccc1`, the inhibition at 20 µM was 15%.
For `O=S(=O)(NCCc1ccccc1)NS(=O)(=O)NCCc1ccccc1`, the inhibition at 20 µM worked out at 7%.
For `O=S(=O)(Nc1ccccc1)NS(=O)(=O)Nc1ccccc1`, the inhibition at 20 µM was determined as 6%.
On the same count and under the same terms, next, `O=S(=O)(NCCc1ccc(Cl)cc1)NS(=O)(=O)NCCc1ccc(Cl)cc1`: 62%.

The next assay is filed under the species Cavia porcellus. Nature of the assay: Percent inhibition of slow reacting substance of anaphylaxis (SRS-A) induced contractions of isolated guinea pig ileum at 10 uM concentration. The assay is classed as functional. The essentials:
as §1
Turning to `O=S(=O)(NCc1ccccc1)NS(=O)(=O)NCc1ccccc1`, the inhibition at 10 µM amounted to 0.2%.
Same read-out and setting: next, `O=S(=O)(NCCCCc1ccccc1)NS(=O)(=O)NCCCCc1ccccc1`: 40%; `O=S(=O)(NCCCCc1ccc(Cl)cc1)NS(=O)(=O)NCCCCc1ccc(Cl)cc1`: 22%; `O=S(=O)(NCCCCCc1ccccc1)NS(=O)(=O)NCCCCCc1ccccc1`: 8%.
With `O=S(=O)(NCCc1ccc(Cl)c(Cl)c1)NS(=O)(=O)NCCc1ccc(Cl)c(Cl)c1`, the inhibition at 10 µM was found to be 43%.
`O=S(=O)(Nc1ccc(C(F)(F)F)cc1)NS(=O)(=O)Nc1ccc(C(F)(F)F)cc1`: the inhibition at 10 µM amounted to 24%.
As for `O=S(=O)(NCCCCCCc1ccccc1)NS(=O)(=O)NCCCCCCc1ccccc1`, the inhibition at 10 µM worked out at 15%.
On the same count and under the same terms, the value for `O=S(=O)(NCCc1ccccc1Cl)NS(=O)(=O)NCCc1ccccc1Cl` was 8%.

A further assay is filed under the species Cavia porcellus. Nature of the assay: Percent inhibition of slow reacting substance of anaphylaxis (SRS-A) induced contractions of isolated guinea pig ileum at 5 uM concentration. The assay is classed as functional. A digest of the protocol: as §1
Take `CCCCc1ccc(NS(=O)(=O)NS(=O)(=O)Nc2ccc(CCCC)cc2)cc1`: the inhibition at 5 µM was 5%.
With `CCOC(=O)c1ccc(NS(=O)(=O)NS(=O)(=O)Nc2ccc(C(=O)OCC)cc2)cc1`, the inhibition at 5 µM was -5%.
The same measure, in the same setting: next, `O=S(=O)(NCCc1cccc(SC(F)(F)F)c1)NS(=O)(=O)NCCc1cccc(SC(F)(F)F)c1`: -6%.

The species entered for the next assay is Cavia porcellus. Nature of the assay: Percent inhibition of slow reacting substance of anaphylaxis (SRS-A) induced contractions of isolated guinea pig ileum at 50 uM concentration. The assay is classed as functional. A digest of the protocol: as §1
Take `COc1ccccc1CCNS(=O)(=O)NS(=O)(=O)NCCc1ccccc1OC`: the inhibition at 50 µM was determined as 0.2%.
On to `O=S(=O)(Nc1ccc(Br)cc1)NS(=O)(=O)Nc1ccc(Br)cc1`, for which the inhibition at 50 µM was 47%.
Same read-out and setting: the value for `O=S(=O)(Nc1cccc(Cl)c1)NS(=O)(=O)Nc1cccc(Cl)c1` was 16%.
On the same count and under the same terms, the value for `O=S(=O)(Nc1cccc(F)c1)NS(=O)(=O)Nc1cccc(F)c1` was 10%; that for `O=[N+]([O-])c1ccc(CCNS(=O)(=O)NS(=O)(=O)NCCc2ccc([N+](=O)[O-])cc2)cc1` was 19%.
The same measure, in the same setting: the value for `O=S(=O)(Nc1cccc(C(F)(F)F)c1)NS(=O)(=O)Nc1cccc(C(F)(F)F)c1` was 34%.
Consider `O=S(=O)(NCCc1cccc(C(F)(F)F)c1)NS(=O)(=O)NCCc1cccc(C(F)(F)F)c1`, for which the inhibition at 50 µM stood at 32%.
Still for that read-out and setting: next, `O=S(=O)(Nc1ccc(F)cc1)NS(=O)(=O)Nc1ccc(F)cc1`: 1%; `O=S(=O)(NCCc1cccc(Cl)c1)NS(=O)(=O)NCCc1cccc(Cl)c1`: 16%; `COc1cccc(CCNS(=O)(=O)NS(=O)(=O)NCCc2cccc(OC)c2)c1`: 9%.
Consider `O=S(=O)(NCCc1ccc(Br)cc1)NS(=O)(=O)NCCc1ccc(Br)cc1`, for which the inhibition at 50 µM is 72%.
The same measure, in the same setting: the value for `Cc1cccc(NS(=O)(=O)NS(=O)(=O)Nc2cccc(C)c2)c1` was 13%.
On the same count and under the same terms, next, `CSc1cccc(NS(=O)(=O)NS(=O)(=O)Nc2cccc(SC)c2)c1`: 12%; `Cc1ccc(CCNS(=O)(=O)NS(=O)(=O)NCCc2ccc(C)cc2)cc1`: 1%.
Same read-out and setting: next, `O=S(=O)(NCCc1ccc(O)cc1)NS(=O)(=O)NCCc1ccc(O)cc1`: 7%; `O=S(=O)(Nc1cccc(Br)c1)NS(=O)(=O)Nc1cccc(Br)c1`: 38%; `N#Cc1ccc(NS(=O)(=O)NS(=O)(=O)Nc2ccc(C#N)cc2)cc1`: -8%.
In the case of `CC(=O)c1ccc(NS(=O)(=O)NS(=O)(=O)Nc2ccc(C(C)=O)cc2)cc1`, the inhibition at 50 µM is -11%.
Same read-out and setting: next, `O=S(=O)(Nc1ccc(C(F)(F)F)cc1)NS(=O)(=O)Nc1ccc(C(F)(F)F)cc1`: 86%.
Same read-out and setting: next, `COc1ccc(CCNS(=O)(=O)NS(=O)(=O)NCCc2ccc(OC)cc2)cc1`: 18%.
Same read-out and setting: the value for `O=S(=O)(Nc1ccc(Cl)cc1)NS(=O)(=O)Nc1ccc(Cl)cc1` was -2%.
